Assay outcomes: PubChem BioAssay, several laboratories
Sampled rows, rich in hits. Any-hit rate of the full collection: about 3.5%.
RAM inhibit: inhibitors of the yeast RAM network; S. cerevisiae dse1pr::URA3 reporter, 5-FOA growth OD615, 2 d; analog-sensitive cbk1-as2 kinase mutant strain; inhibition, % at 50 µM; AID 868; actives 1.8% (n = 190,000);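 active means inhibition above a set limit, 3 SD over mean compound inhibition, cut at about 8.4% in these data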;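 further: 0% = DMSO-only wells with no growth and 100% = 10 µM 1-NA-PP1 full growth; inhibition rescues growth on 5-FOA so higher OD means more RAM inhibition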
Yeast lifespan up: yeast lifespan extension. inhibition of the nicotinamide effect, % at 10 µM. AID 775. S. cerevisiae growth with nicotinamide, OD615; deaD strain in restrictive glucose medium. actives 0.68% (n = 130,000);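 active means inhibition above a set limit, placed 3 SD over the median of all compounds, cut at about 26% in these data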;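 further: 0% = nicotinamide-treated wells and 100% = cells grown without nicotinamide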
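Measured by: optical density (absorbance) at 615 nm; System: modified budding yeast, DeaD strain; Medium: restrictive CSMM-D dextrose medium; Timing: 4 h preincubation then 48 h treatment at 30 °C.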
HMGR II inh: blocks class II HMG-CoA reductase of Enterococcus faecalis; purified E. faecalis HMGR, NADPH absorbance 340 nm kinetic; inhibition, % at 10 µM; actives 0.41% (n = 190,000); AID 1066;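 active means inhibition above a set limit, the median over all tested compounds plus 3 SD, cut at about 9.5% in these data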;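 further: enzyme runs in reverse so mevalonate oxidation gives rising NADPH absorbance; 0% = complete reaction with DMSO and 100% = background rate lacking mevalonate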
MT stabilizer: microtubule stabilization, imaging screen; actives 0.83% (n = 200,000); % tubulin-high responders, % at 10 µM; HeLa tubulin immunostaining HCS, 24 h; share of cells brighter than vehicle mean+2SD; AID 2205;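 active means plate Z-score above 3 for both tubulin-high and condensed-nucleus cell shares, with cell loss under 80%, at 10 µM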;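 further: anti alpha tubulin signal scored within the nucleus-defined area of each cell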
Yeast growth inh: chemicals that inhibit yeast BB579 growth in restrictive medium (lifespan-shortening candidates); S. cerevisiae BB579 growth, OD615, 48 h; inhibition, % at 10 µM; actives 0.51% (n = 140,000); AID 804;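 active means inhibition above a set limit, 3 SD over the mean compound inhibition, cut at about 44% in these data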
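Assay system: S. cerevisiae DeaD strain BB579 yeast. Medium: CSMM-D restrictive synthetic medium containing dextrose (glucose). Times: 4 h cell preincubation, 48 h compound exposure, 30 °C humidified. Signal: OD615 turbidity measurement. Benchmarks: positive control amphotericin B 10 µg/mL.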
bCat nuc transl: modulators of beta-catenin nuclear translocation | HeLa beta-catenin nuclear translocation, immunofluorescence imaging | nuclear translocation activity, % at 5 µM | actives 0.3% (n = 190,000) | AID 1665;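 active means nuclear translocation activity above 50% at 5 µM, with a well cell count of 50 or more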;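 further: per-cell ratio of nuclear to cytoplasmic median beta-catenin stain intensity; plate controls were DMSO negative control for no effect and GSK-3 inhibitor IX positive control for full effect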
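Test system: HeLa cells, endogenous beta-catenin; Compound: single 5 µM dose plus 0.02–20 µM confirmation series; Times: compound exposure 24 h at 37°C; Signal: fluorescence imaging of beta-catenin antibody stain plus DAPI; Read-out: % activation, nuclear-to-cytoplasmic median beta-catenin signal ratio per cell.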
RAM efflux-def: restores 5-FOA growth of efflux-deficient yeast | shares compounds with RAM inhibit | S. cerevisiae efflux-deficient reporter strain, 5-FOA growth OD615, 2 days | max inhibition, % | 1,200 tested, under 10 active | AID 1305; call rule not given here;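 further: plate controls were vehicle for no effect and reference inhibitor for full effect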
The depositor's hits bear a star; . = not tested or not shown.

SMILES	RAM inhibit	Yeast lifespan up	HMGR II inh	MT stabilizer	Yeast growth inh	bCat nuc transl	RAM efflux-def
OCCNc1nc(SCc2ccccc2)nc2sc3c(c12)CCC3	11*	-28	0	3	-41	1	3
COc1ccc(NC(=O)CSc2nc3ccccc3c(=O)n2CCNC(C)=O)c(OC)c1	12*	15	-4	4	-46	-2	1
O=C(Nc1ccccc1)C1=C[C@H](C2CCCCC2)C[C@H](OCc2ccc(CO)cc2)O1	14*	.	1	1	.	-2	5
O=C(C1=C[C@H](c2csc3ccccc23)C[C@H](OCc2ccc(CO)cc2)O1)N1CCOCC1	14*	.	0	3	.	-1	1
Cc1ccc(S(=O)(=O)NNC(=O)c2cc(C)cs2)cc1	.	.	.	.	.	1	.
O=C(c1ccc(Cl)c(Cl)c1)N1CCC(=O)N(C(COCc2ccc(Cl)cc2)Cc2ccccc2)CC1 (stereo not drawn)	8	7	-9	5	-20	.	.
O=C(COC(=O)CCc1c[nH]c2ccccc12)NC(c1ccccc1)c1ccccc1	17*	-5	1	5	-22	-2	2
COc1ccc(N2CCN(CCNC(=O)c3ccc4c(c3)[nH]c(=S)n3c5ccccc5nc43)CC2)cc1	5	.	-2	5	.	0	.
COc1cc(C(c2sc3nc(C)nn3c2O)N2CCN(c3ccccc3)CC2)cc(OC)c1OC (stereo not drawn)	16*	-10	0	3	-33	-2	2
Cc1ccc(/C=N/n2c(C)nc3ccccc3c2=O)s1	1	.	-5	7	.	4	.
COc1cc(CNCc2ccccc2)c(Br)cc1OC1CCCC1	0	.	0	2	.	-4	.
COc1ccc(NC(=O)Cn2c(=O)n(-c3ccc(CC(=O)NCc4ccco4)cc3)c(=O)c3ccccc32)cc1	3	.	0	5	.	-3	.
COc1ccc(/C=N/NC(=O)c2[nH]c3ccc(Br)cc3c2-c2ccccc2)c(C(=O)O)c1OC	.	.	.	.	.	1	.
COc1ccccc1C(=O)C1CCCN(C(=O)CCn2cnnn2)C1 (stereo not drawn)	.	.	.	.	.	1	.
C=C(C)COc1ccc(-c2[nH]ncc2-c2ccc(OC)c(OC)c2)c(O)c1	14*	-21	4	58*	-33	-1	2
C/C(=N\NC(=O)c1ccc(NS(=O)(=O)c2cccs2)cc1)c1ccc(O)cc1O	.	.	.	.	.	0	.
Cc1ccc(SCCNC(=O)c2ccc(CN3CCOCC3)cc2)cc1	0	.	-1	3	.	-1	.
O=C(CSc1nc2ccccc2s1)CSc1nc2ccccc2s1	14*	-11	-5	1	-43	0	4
CC(C)COC(=O)/C(C#N)=C/c1cn(Cc2ccccc2)c2ccccc12	19*	5	-4	4	-36	-2	11
CC(NC(=O)COC(=O)/C(=C/c1cccs1)c1cccs1)c1ccccc1 (stereo not drawn)	14*	4	0	6	-44	-1	1
Cc1cc(C)c(Nc2cc(S(=O)(=O)O)c(N)c3c2C(=O)c2ccccc2C3=O)c(C)c1	26*	35*	-1	3	-71	-1	15
CCCCN(C)CCCNC(=O)c1cc(=O)[nH]c2ccc(S(=O)(=O)N3CCCCC3C)cc12 (stereo not drawn)	0	.	-2	3	.	.	.
C/C=C(/C)C(=O)O[C@@H]1c2c(ccc3ccc(=O)oc23)O[C@@H]1C(C)(C)OC(=O)/C(C)=C\C	18*	7	5	5	-54	-1	5
O=C(Cc1cccs1)Nc1cccc(-c2ccc3nncn3n2)c1	8.5*	.	-1	2	.	0	.
COC(=O)C1CSC(C(=O)OC)N1C(=O)CN1CCN(c2ccccc2)CC1 (stereo not drawn)	2	.	-1	4	.	-1	.
SMILES	RAM inhibit	Yeast lifespan up	HMGR II inh	MT stabilizer	Yeast growth inh	bCat nuc transl	RAM efflux-def
Cc1cc(C(=O)CSc2ccc(Cl)cc2)cc(C)c1OC(=S)N(C)C	12*	-4	-9	1	-26	.	5
CCOc1cc(C2NN=C(c3ccccc3)S2)ccc1OCc1ccc(F)cc1 (stereo not drawn)	12*	-4	0	2	-32	-6	3
COc1ccc(/C=C/C(=O)c2sc(-c3ccccc3)nc2C)cc1	13*	-4	0	1	-50	-1	1
CCOC(=O)Cn1nc(C(F)F)c(Br)c1C	1	.	-3	5	.	0	.
Fc1ccc(NC(=S)NNc2ncc(C(F)(F)F)cc2Cl)c(F)c1	0	.	-2	5	.	2	.
CC(C)C1OC(c2cccc(NC(=O)c3cccs3)c2)OCC1(C)C (stereo not drawn)	9.3*	.	4	1	.	0	.
C=C(C)CNC(=S)Nc1nc2c(cc1C(=O)OCC)CCCC2	12*	6	-1	3	-47	4	3
COc1cccc(-c2cc(C(=O)Nc3ccn(Cc4ccc(C)cc4)n3)no2)c1	17*	.	-3	2	.	0	3
COc1cc(-c2nnc(CSc3nnc(Nc4ccc(Oc5ccccc5)cc4)s3)o2)cc(OC)c1OC	4	-3	-8	4	-11	1	.
Cc1ccc(N2CC(O)=C(c3nc4ccccc4c(=O)[nH]3)C2=N)cc1C	4	.	-12	3	.	0	.
Cc1[nH]n(-c2ncc(-c3ccccc3)s2)c(=O)c1C(c1ccc(Cl)cc1)C(C#N)C#N (stereo not drawn)	12*	35*	2	3	0	-1	5
CC(C)NC(=S)N/N=C/c1sc(N2CCCCC2)nc1-c1cccs1	1	-5	0	7	-21	-1	.
CCOC(=O)c1c(C)[nH]c(N=Nc2ccccc2C)c1C	20*	-11	-8	2	-7	-1	5
CCOc1ccccc1NC(=S)Nc1ccc(S(N)(=O)=O)cc1	0	.	-5	6	.	-4	.
Cc1cc(CNC(=O)CC2C(=O)NCCN2CC(C)(C)C)nn1C (stereo not drawn)	0	.	-5	3	.	1	.
COCCNC(=O)C(c1ccc(F)cc1)N(C(=O)CCC(=O)Nc1nccs1)c1ccc(C)cc1 (stereo not drawn)	12*	.	-3	3	.	0	2
CC1CC(C)(C)NC(=S)N1CCC(=O)N1CCc2ccccc21 (stereo not drawn)	1	.	-3	4	.	-3	.
O=C(Cn1nnc2ccccc21)NNC(=S)NC1CCCCC1	3	.	0	3	.	-1	.
O=C(OC(c1ccc(NS(=O)(=O)c2ccccc2)cc1)(C(F)(F)F)C(F)(F)F)c1ccccc1	13*	10	-4	2	-15	.	2
Cc1ccc(O)c(C(=O)/C=C/c2ccc3c(c2)OCCCO3)c1	12*	-1	-5	4	-26	2	4
CCOC(=O)N1CCC(N(CCN(C)C)C(=S)Nc2cccc(SC)c2)CC1	33*	.	-8	1	.	3	1
